A word on the IC50: it is the concentration that gives 50% inhibition. For orientation: inhibition means the relative decrease from the control value, in per cent. For orientation: bioavailability means the share of a dose that reaches the circulation, judged against a reference dose that is usually intravenous.

One compound from ChEMBL document CHEMBL5661979, “Pharmacological inhibition of BMK1 suppresses tumor growth through promyelocytic leukemia protein” (Cancer Cell, 2010) can be followed below.

Series [1] has as its target Serine/threonine-protein kinase 38 (Homo sapiens, UniProt Q15208). Nature of the series: Inhibition of NDR1 in human HeLa cells lysate pre incubated for 15 mins followed by ATP acyl phosphate probe addition and measured after 10 mins by LC-MS/MS analysis. It is filed as subcellular.
The target in series [2] is Ribosomal protein S6 kinase alpha-5 (Homo sapiens, UniProt O75582). Kind of series: Inhibition of MSK1 domain 1 K1 site in human HeLa cells lysate pre incubated for 15 mins followed by ADP acyl phosphate probe addition and measured after 10 mins by LC-MS/MS analysis. The format is subcellular.
For series [3], the target named is Serine/threonine-protein kinase Nek3 (Homo sapiens, UniProt P51956). Nature of the series: Inhibition of NEK3 in human HeLa cells lysate pre incubated for 15 mins followed by ADP acyl phosphate probe addition and measured after 10 mins by LC-MS/MS analysis. The format is subcellular.
A short description of series [4]: Inhibition of NEK6/7 in human HeLa cells lysate pre incubated for 15 mins followed by ADP acyl phosphate probe addition and measured after 10 mins by LC-MS/MS analysis. The format is subcellular.
The nature of series [5]: Inhibition of CK1g1/g2/g3 in human HeLa cells lysate at 50 uM pre incubated for 15 mins followed by ADP acyl phosphate probe addition and measured after 10 mins by LC-MS/MS analysis relative to control. Particulars: 25 min, condition cancer.
Series [6] deals with T1, Non-receptor tyrosine-protein kinase TNK1 (Homo sapiens) (UniProt Q13470).
T1 sequence (whole entry): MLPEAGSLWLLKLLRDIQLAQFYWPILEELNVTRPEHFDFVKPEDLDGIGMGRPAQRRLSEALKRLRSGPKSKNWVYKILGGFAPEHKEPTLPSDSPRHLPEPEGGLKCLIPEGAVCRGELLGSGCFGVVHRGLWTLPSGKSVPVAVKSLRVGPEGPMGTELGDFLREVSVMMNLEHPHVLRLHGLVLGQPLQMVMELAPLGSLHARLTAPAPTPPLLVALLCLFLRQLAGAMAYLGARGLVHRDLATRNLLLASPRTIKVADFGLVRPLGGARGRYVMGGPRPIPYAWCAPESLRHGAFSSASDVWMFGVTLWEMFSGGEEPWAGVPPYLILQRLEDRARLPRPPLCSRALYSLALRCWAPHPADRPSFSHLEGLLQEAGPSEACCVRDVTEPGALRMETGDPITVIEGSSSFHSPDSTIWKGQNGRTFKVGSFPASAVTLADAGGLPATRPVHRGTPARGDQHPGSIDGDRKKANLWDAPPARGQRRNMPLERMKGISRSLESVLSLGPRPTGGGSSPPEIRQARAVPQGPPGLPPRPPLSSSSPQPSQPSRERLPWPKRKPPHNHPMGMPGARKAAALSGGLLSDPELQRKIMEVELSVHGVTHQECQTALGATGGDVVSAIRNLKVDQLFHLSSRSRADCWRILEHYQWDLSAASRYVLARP
Kind of series: Inhibition of TNK1 in human HeLa cells lysate at 10 uM pre incubated for 15 mins followed by ADP acyl phosphate probe addition and measured after 10 mins by LC-MS/MS analysis relative to control. It is filed as subcellular. The conditions noted are these: time 25.0 min.

Series [7] can be described thus: Inhibition of HGK/MINK/TNIK in human HeLa cells lysate at 2 uM pre incubated for 15 mins followed by ADP acyl phosphate probe addition and measured after 10 mins by LC-MS/MS analysis relative to control. The conditions noted are these: 25 min, condition cancer.
A short description of series [8]: Inhibition of CK1g1/g2/g3 in human HeLa cells lysate at 2 uM pre incubated for 15 mins followed by ADP acyl phosphate probe addition and measured after 10 mins by LC-MS/MS analysis relative to control. Particulars: 25 min, condition cancer.
For series [9], the target named is Phosphatidylinositol 5-phosphate 4-kinase type-2 beta (Homo sapiens) (UniProt P78356). Kind of series: Inhibition of PIP5K2B in human HeLa cells lysate at 50 uM pre incubated for 15 mins followed by ATP acyl phosphate probe addition and measured after 10 mins by LC-MS/MS analysis relative to control. Particulars: time 25.0 min. The format is subcellular.
Series [10] has as its target T2, Scaffold protein ILK (Homo sapiens) (UniProt Q13418).
T2 sequence (whole entry): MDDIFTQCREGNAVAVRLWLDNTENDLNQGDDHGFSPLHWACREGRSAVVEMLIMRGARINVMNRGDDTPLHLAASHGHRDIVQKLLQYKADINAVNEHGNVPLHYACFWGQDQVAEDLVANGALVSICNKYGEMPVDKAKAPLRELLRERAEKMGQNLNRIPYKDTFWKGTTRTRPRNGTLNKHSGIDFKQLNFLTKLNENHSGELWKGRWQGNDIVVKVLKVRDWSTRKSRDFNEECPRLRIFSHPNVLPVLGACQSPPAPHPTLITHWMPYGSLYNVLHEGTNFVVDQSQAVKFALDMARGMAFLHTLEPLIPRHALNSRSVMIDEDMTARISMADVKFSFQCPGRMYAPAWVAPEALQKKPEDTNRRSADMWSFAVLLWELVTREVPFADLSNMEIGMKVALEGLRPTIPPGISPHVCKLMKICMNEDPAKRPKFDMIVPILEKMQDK
Kind of series: Inhibition of ILK in human HeLa cells lysate at 50 uM pre incubated for 15 mins followed by ATP acyl phosphate probe addition and measured after 10 mins by LC-MS/MS analysis relative to control. It is filed as subcellular. The conditions noted are these: time 25.0 min.

For series [11], the target named is Glycogen synthase kinase-3 beta (Homo sapiens, UniProt P49841). Kind of series: Inhibition of GSK3B isoform 2 in human HeLa cells lysate at 10 uM pre incubated for 15 mins followed by ATP acyl phosphate probe addition and measured after 10 mins by LC-MS/MS analysis relative to control. The format is subcellular. The conditions noted are these: time 25.0 min.

For a further series, the target named is RPS6KA1/RPS6KA2/RPS6KA3 (Homo sapiens, UniProt P51812+Q15349+Q15418). Kind of series: Inhibition of RSK1/2/3 in human HeLa cells lysate at 10 uM pre incubated for 15 mins followed by ATP acyl phosphate probe addition and measured after 10 mins by LC-MS/MS analysis relative to control. The format is subcellular. Particulars: time 25.0 min.
In series [12] the target is Calcium/calmodulin-dependent protein kinase type 1D (Homo sapiens, UniProt Q8IU85). Nature of the series: Inhibition of CAMK1d in human HeLa cells lysate at 10 uM pre incubated for 15 mins followed by ATP acyl phosphate probe addition and measured after 10 mins by LC-MS/MS analysis relative to control. Particulars: time 25.0 min. The format is subcellular. In a few lines:
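KiNativ-type profiling in HeLa lysate (5 mg/mL total protein). Lysate preincubated 15 min with inhibitor at 50, 10, 2, 0.8 or 0 μM, then ATP or ADP acylphosphate probe added (5 μM final) for 10 min. Reaction stopped with urea and analysed by targeted MS, using up to four fragment ions per kinase peptide-probe conjugate. % inhibition calculated against untreated lysate. Duplicate reactions.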

The nature of series [13]: Oral bioavailability in Sprague-Dawley rat at 2 mg/kg measured up to 8 hrs by LC-MS/MS analysis. It is filed as ADME, organism-based. Particulars: in vivo.
A short description of series [14]: Toxicity in C57Bl/6 mouse assessed as effect on creatinine level at 50 mg/kg, ip for 14 days (reference value: < 0.2 mg/dl). It is filed as organism-based. Particulars: in vivo, 336 h, time 14 day.

Sequence of Ribosomal protein S6 kinase alpha-5 (O75582 whole entry, the tested form may be a part): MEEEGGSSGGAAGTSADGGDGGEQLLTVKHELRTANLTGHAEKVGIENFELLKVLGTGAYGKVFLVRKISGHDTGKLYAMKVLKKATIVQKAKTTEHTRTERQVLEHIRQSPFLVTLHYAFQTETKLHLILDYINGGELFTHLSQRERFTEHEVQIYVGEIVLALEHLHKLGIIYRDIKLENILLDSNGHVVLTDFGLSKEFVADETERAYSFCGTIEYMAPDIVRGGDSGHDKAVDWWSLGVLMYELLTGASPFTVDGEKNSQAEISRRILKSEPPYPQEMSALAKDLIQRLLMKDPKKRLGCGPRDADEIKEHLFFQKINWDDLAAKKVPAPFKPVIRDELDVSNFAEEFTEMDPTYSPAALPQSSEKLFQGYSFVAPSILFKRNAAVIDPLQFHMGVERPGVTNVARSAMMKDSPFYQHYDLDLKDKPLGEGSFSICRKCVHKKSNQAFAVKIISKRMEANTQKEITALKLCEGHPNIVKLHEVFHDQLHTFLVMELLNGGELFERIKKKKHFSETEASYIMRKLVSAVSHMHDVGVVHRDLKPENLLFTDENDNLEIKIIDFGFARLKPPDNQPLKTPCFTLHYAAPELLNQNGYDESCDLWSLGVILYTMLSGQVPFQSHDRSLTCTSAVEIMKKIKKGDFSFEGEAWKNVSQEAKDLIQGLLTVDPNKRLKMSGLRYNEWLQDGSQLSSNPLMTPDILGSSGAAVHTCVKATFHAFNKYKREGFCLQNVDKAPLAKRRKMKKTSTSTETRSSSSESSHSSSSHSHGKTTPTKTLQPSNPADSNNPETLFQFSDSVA
Sequence of RPS6KA1/RPS6KA2/RPS6KA3 (P51812 whole entry, looked up): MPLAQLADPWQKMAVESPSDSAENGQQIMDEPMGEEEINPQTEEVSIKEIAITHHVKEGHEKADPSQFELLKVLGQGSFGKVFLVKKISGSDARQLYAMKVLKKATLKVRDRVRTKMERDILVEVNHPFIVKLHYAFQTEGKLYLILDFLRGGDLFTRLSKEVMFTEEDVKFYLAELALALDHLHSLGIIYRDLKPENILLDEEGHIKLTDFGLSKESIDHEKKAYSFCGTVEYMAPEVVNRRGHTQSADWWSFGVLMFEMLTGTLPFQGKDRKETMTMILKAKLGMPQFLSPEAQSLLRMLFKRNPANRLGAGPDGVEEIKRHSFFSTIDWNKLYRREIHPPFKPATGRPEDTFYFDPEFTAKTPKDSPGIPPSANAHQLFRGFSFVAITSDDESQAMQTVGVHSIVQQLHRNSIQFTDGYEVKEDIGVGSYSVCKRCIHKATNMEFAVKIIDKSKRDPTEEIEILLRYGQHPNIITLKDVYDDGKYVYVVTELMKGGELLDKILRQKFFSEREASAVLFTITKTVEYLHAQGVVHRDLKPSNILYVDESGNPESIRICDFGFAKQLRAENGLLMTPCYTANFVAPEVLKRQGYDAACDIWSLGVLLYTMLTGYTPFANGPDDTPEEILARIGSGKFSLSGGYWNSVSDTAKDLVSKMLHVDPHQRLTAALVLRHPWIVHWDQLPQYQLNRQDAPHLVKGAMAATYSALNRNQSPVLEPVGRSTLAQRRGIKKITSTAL
Sequence of RPS6KA1/RPS6KA2/RPS6KA3 (Q15349 whole entry, looked up): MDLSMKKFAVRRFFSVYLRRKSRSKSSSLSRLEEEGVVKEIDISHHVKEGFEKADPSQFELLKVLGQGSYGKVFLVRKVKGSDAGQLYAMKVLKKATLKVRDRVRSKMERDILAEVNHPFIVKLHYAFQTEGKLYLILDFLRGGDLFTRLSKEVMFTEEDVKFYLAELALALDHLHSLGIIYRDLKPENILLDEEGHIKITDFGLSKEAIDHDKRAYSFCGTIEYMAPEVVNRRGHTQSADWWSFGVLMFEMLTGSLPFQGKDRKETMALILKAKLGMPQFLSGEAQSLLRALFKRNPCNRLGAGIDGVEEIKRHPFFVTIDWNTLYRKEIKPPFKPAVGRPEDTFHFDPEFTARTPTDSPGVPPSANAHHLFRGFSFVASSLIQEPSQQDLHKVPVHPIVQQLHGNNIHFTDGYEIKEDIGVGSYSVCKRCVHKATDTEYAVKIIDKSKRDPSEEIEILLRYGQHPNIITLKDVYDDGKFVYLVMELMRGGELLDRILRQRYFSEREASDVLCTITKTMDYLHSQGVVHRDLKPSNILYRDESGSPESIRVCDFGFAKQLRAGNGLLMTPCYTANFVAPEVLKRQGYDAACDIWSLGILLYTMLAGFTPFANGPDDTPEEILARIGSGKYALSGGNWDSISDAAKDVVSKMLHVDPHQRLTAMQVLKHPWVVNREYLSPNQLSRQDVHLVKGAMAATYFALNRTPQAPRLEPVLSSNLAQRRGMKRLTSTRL
Sequence of RPS6KA1/RPS6KA2/RPS6KA3 (Q15418 whole entry, looked up): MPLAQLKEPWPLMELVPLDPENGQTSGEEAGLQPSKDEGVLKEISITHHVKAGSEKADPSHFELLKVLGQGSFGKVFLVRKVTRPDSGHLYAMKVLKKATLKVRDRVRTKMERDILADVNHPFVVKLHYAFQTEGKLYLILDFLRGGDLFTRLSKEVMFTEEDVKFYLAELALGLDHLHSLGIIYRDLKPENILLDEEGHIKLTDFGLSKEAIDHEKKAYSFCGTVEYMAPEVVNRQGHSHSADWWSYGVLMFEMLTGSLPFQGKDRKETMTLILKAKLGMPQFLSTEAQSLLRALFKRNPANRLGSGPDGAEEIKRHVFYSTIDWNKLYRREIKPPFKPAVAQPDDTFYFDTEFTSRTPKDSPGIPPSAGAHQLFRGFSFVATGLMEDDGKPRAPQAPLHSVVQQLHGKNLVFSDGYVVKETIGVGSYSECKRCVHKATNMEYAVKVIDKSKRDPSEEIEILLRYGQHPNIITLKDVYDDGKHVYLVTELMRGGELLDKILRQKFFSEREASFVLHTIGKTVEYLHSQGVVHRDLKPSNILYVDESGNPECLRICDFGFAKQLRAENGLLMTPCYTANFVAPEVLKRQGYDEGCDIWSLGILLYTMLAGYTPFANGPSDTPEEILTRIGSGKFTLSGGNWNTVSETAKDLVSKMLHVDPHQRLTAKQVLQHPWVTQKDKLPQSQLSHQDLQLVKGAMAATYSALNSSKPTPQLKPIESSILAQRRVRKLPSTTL
Sequence of Calcium/calmodulin-dependent protein kinase type 1D (Q8IU85 whole entry, looked up, the tested form may be a part): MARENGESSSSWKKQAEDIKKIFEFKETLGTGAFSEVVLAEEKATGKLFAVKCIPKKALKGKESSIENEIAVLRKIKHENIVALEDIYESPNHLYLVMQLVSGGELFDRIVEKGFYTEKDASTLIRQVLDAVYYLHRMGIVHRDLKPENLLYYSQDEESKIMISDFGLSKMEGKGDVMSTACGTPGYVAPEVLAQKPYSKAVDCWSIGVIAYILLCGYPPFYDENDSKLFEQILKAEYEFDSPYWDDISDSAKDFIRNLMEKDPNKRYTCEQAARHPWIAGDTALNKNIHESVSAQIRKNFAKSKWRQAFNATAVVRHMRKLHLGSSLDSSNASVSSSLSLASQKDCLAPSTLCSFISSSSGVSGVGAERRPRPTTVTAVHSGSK
Sequence of Glycogen synthase kinase-3 beta (P49841 whole entry, looked up, canonical isoform): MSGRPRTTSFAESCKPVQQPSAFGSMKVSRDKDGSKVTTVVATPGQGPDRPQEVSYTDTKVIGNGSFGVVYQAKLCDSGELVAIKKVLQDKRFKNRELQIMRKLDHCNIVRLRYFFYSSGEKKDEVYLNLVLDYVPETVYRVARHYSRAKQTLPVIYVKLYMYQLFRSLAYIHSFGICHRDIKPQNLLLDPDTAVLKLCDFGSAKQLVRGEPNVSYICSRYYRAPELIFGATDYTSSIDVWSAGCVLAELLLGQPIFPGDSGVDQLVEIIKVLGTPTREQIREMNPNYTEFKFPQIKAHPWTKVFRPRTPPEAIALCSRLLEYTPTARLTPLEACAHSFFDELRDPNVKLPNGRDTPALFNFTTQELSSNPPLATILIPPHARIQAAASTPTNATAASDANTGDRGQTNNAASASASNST
Sequence of Phosphatidylinositol 5-phosphate 4-kinase type-2 beta (Homo sapiens) (P78356 whole entry): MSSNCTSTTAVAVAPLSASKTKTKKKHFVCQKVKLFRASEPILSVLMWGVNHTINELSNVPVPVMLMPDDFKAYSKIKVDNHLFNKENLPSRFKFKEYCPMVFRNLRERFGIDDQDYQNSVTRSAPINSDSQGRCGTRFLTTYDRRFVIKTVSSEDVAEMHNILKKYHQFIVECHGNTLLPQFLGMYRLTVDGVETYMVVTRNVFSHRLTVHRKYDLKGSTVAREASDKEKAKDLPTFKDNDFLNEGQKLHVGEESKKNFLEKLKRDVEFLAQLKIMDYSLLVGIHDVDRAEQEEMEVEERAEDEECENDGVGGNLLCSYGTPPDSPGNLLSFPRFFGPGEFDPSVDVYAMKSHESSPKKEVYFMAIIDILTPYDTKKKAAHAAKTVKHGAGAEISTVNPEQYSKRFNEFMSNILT
Sequence of Serine/threonine-protein kinase 38 (Q15208 whole entry, the tested form may be a part): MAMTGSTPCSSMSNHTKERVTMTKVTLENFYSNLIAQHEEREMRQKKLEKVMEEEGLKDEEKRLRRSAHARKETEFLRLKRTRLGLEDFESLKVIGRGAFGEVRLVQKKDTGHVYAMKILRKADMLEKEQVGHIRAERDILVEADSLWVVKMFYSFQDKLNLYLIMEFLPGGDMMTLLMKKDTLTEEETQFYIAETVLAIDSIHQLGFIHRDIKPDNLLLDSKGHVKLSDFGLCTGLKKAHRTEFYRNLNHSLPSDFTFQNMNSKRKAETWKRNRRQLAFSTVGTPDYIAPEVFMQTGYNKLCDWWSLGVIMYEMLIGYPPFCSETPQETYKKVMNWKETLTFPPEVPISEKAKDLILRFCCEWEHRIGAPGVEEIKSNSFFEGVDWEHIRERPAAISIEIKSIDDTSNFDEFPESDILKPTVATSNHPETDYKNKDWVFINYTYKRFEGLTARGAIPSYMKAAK

Consider `CCOc1cc(N2CCC(O)CC2)ccc1Nc1ncc2c(n1)N(C)c1ccccc1C(=O)N2C`, for which the half-inhibitory concentration (IC50) in [1], in [2], in series [3] and in [4] was over 50 µM each time. For the same compound, the inhibition at 50 µM in [5] was -80.5%. The inhibition in series [6] is 46%; in [9], 6.9%; in series [10], -6.7%; in series [11], -7.8%; at RPS6KA1/RPS6KA2/RPS6KA3, -7.4%; in series [12], -7.6%. The inhibition at 2 µM was 8.7% in [7] and 61.7% in series [8]. Also, in series [13], the bioavailability came to 69%. For the same compound, the Activity in [14] is under 0.2 mg/dL.
